In ChEMBL document CHEMBL3124806, “Imidazopyridine-fused [1,3]-diazepinones: synthesis and antiproliferative activity” (Eur J Med Chem, 2014) one finds GI50, TGI and CC50 data, which are given here for one molecule.

In one assay the test system is NCI-H522. The assay can be described thus: Cytotoxicity against human NCI-H522 cells after 48 hrs by SRB assay. The assay is classed as functional. Particulars: NCI-H522, 48 h. Summed up: (§1)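 NCI-60 five-dose screen: cells exposed continuously for 48 h across 100 to 0.01 µM. Growth or viability estimated by sulforhodamine B protein staining, read spectrophotometrically against untreated controls; IC50 taken from the dose-response.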
For orientation: The SRB assay estimates cell density from bound dye.

A short description of assay [1]: Cytotoxicity against human OVCAR4 cells after 48 hrs by SRB assay. The assay is classed as functional. Particulars: OVCAR-4, 48 h. Summed up:
as §1

Where [2] appears, read: read-out: LC50 (the source's name).

One may read the GI50 as the concentration at which growth is held to half of that of the control. A lower GI50 goes with greater sensitivity of the cells. Usually TGI stands for the concentration giving total growth inhibition. Higher therefore signals less potent growth arrest.

Some results are limits rather than exact numbers.

`C[C@@H]1NC(c2ccc(Br)cc2)=Nc2nc3ccccn3c2C1=O`: the GI50 in the assay on NCI-H522 was found to be 3.23 µM; in assay [1], 17.9 µM. The TGI with NCI-H522 was 18.4 µM; in assay [1], more than 100 µM. Besides, the CC50 (in the assay with NCI-H522 (setting [2]); in assay [1] (setting [2])) was more than 100 µM throughout.
